Screening results as filed in PubChem BioAssay.
In the library only some 2.6% were active in any assay of this set; here they are far more common.
Calb FLC = affects C. albicans growth with fluconazole | C. albicans CaCi-2 (fluconazole-resistant clinical isolate) + fluconazole, Alamar Blue growth, 48 h | growth inhibition, % (concentration not given with the values) | hit rate 0.57% among 300,000;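 active = growth inhibition above about 58% in most replicates, limit read from the data, passing the limit was not always enough; inconclusive = exactly half the replicates above a set limit; inactive = most replicates below a set limit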;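 also: all wells also contain fluconazole at 8 µg/ml as a sub-toxic cotreatment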
VIM-2 inhibitor = blocks Pseudomonas aeruginosa VIM-2 metallo-beta-lactamase; purified VIM-2, nitrocefin hydrolysis, epi-absorbance fluorescence; inhibition, % at 5.6 µM; AID 1527; hit rate 0.89% among 290,000;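 active = inhibition above the mean of all tested compounds plus 3 SD, cutoff set per screening run, cut at about 7.5% in these data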;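 also: red hydrolysis product quenches plate fluorescence so inhibitors raise well fluorescence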
IMP-1 inh = blocks Pseudomonas aeruginosa IMP-1 metallo-beta-lactamase | purified IMP-1, nitrocefin hydrolysis, epi-absorbance fluorescence | inhibition, % at 5.6 µM | hit rate 0.45% among 290,000 | AID 1556;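 active = inhibition above the mean plus 3 SD of all compounds in the same screening run, cut at about 4.5% in these data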
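System – purified recombinant IMP-1 beta-lactamase · Input – IMP-1 dispensed at 0.2 nM · Timing – 15 min preincubation plus 25 min reaction at 25 °C · Signal – Epi-absorbance fluorescence, 480 nm excitation, 530 nm emission · Measure – percent IMP-1 inhibition derived from blank-referenced optical density · Controls – Enzyme-plus-DMSO low control, enzyme-free DMSO high control · Replication – singlicate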
PHOSPHO1 inh = inhibitors of human PHOSPHO1 phosphatase; inhibition, % at 13.3 µM; recombinant PHOSPHO1, absorbance phosphatase assay; Q8TCT1; hit rate 1.1% among 290,000; in the data active = inhibition above about 60%
Target sequence (Q8TCT1 whole entry, looked up): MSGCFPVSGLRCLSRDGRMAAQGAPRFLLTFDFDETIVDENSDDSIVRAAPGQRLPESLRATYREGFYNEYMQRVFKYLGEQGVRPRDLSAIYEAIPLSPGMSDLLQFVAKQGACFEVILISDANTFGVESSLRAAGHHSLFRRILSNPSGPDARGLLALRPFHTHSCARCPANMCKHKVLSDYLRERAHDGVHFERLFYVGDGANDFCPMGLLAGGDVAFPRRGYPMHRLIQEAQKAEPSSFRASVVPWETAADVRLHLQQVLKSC
ARFGAP1 inh = inhibitors of rat ARFGAP1. Q62848. Arfgap1-stimulated ARF1 GTP hydrolysis, GDP FP detection. inhibition, % at 16.5 µM. hit rate 0.26% among 360,000;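 active = inhibition above a per-plate limit, mean inhibition of low control wells plus 3 SD, cut at about 25% in these data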
Target sequence (Q62848 1-136 limits assumed): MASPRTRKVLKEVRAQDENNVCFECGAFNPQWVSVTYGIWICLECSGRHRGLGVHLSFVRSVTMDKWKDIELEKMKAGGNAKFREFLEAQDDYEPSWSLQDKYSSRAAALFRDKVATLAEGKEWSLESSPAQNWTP
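Material: rat Arfgap1 GAP domain (His6, aa 1-136), purified enzyme. Also added: human ARF1(Δ1-17)-GTP substrate. Compound dosing: 16.5 µM single point, 1.26% DMSO. Timing: enzyme reaction 120 min at 25 °C after 20 min preincubation. Signal: GDP detection by fluorescence polarization. Read-out basis: percent inhibition of GAP-stimulated GDP formation, scaled between DMSO and no-Arfgap1 medians.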
ASAP1 inh = inhibitors of human ASAP1 ArfGAP activity; Q9ULH1; hit rate 0.19% among 360,000; ASAP1-stimulated ARF1 GTP hydrolysis, GDP FP detection; inhibition, % at 16.5 µM; in the data active = inhibition above about 25%
Hits are given with their value.

CCc1nc2c(OCC(=O)C(C)(C)C)cccn2c1N(C)C(=O)c1ccc(C)cc1 was read as ARFGAP1 inh inactive and ASAP1 inh inactive.
CC(C)C[C@H](NC(=O)c1nccs1)C(=O)N1CCC[C@H]1C(=O)NCc1ccccc1 was read as ARFGAP1 inh inactive and ASAP1 inh inactive.
For Cc1[nH]c2ccccc2c1C(=O)CCl the results were Calb FLC 96, VIM-2 inhibitor inactive, IMP-1 inh inactive, PHOSPHO1 inh inactive, ARFGAP1 inh inactive and ASAP1 inh inactive.
Screening O=C(Cn1ncc(Cl)c(Cl)c1=O)c1ccc(Cl)cc1 returned Calb FLC inactive, VIM-2 inhibitor inactive, IMP-1 inh inactive, PHOSPHO1 inh inactive, ARFGAP1 inh inactive and ASAP1 inh inactive.
For Cc1cc(C)cc(NC(=O)CSc2ccc(-c3ccccn3)nn2)c1 the results were Calb FLC inactive, VIM-2 inhibitor inactive, IMP-1 inh inactive, PHOSPHO1 inh inactive, ARFGAP1 inh inactive and ASAP1 inh inactive.
Screening c1ccc(N/N=C(\Cc2ncc[nH]2)c2ccccc2)cc1 returned Calb FLC 114, VIM-2 inhibitor inactive, IMP-1 inh inactive, PHOSPHO1 inh inactive, ARFGAP1 inh inactive and ASAP1 inh inactive.
Screening O=C(N/N=C/c1c(O)ccc2ccccc12)c1cccnc1 returned Calb FLC 100, VIM-2 inhibitor inactive, IMP-1 inh inactive, PHOSPHO1 inh inactive, ARFGAP1 inh inactive and ASAP1 inh inactive.
Screening N/C(Cc1ccccc1)=N\OC(=O)c1cccc2ccccc12 returned Calb FLC 104, VIM-2 inhibitor inactive, IMP-1 inh inactive, PHOSPHO1 inh inactive, ARFGAP1 inh inactive and ASAP1 inh inactive.
`COc1ccc(CN2C[C@H](COCc3ccccc3)Oc3cccc(F)c3S2(=O)=O)cc1` gave ARFGAP1 inh inactive and ASAP1 inh inactive.
`CCCCC1(C)OC(=O)C(=Cc2ccc(-c3ccc(Cl)c(C(=O)O)c3)o2)C(=O)O1` (configuration not stated) gave Calb FLC inactive, VIM-2 inhibitor inactive, IMP-1 inh 29, PHOSPHO1 inh 86, ARFGAP1 inh inactive and ASAP1 inh inactive.
For CC(CS(=O)(=O)c1ccc2c(c1)NC(=O)CS2)C(=O)NCc1ccccc1Cl (configuration not stated) the results were Calb FLC inactive, VIM-2 inhibitor inactive, IMP-1 inh 9.2, PHOSPHO1 inh inactive, ARFGAP1 inh inactive and ASAP1 inh inactive.
COCCNC(=O)C(c1cccs1)N(Cc1cccs1)C(=O)Cn1nnc2ccccc21 (configuration not stated) was read as Calb FLC inactive, VIM-2 inhibitor inactive, IMP-1 inh 4.6, PHOSPHO1 inh inactive, ARFGAP1 inh inactive and ASAP1 inh inactive.
Oc1ccc(/C=N/N(c2ccccc2)c2ccccc2)c(O)c1O was read as Calb FLC 113.0, VIM-2 inhibitor inactive, IMP-1 inh inactive, PHOSPHO1 inh inactive, ARFGAP1 inh inactive and ASAP1 inh inactive.
CC(C)Nc1nc(Cl)nc(N(C#N)CN2C(=O)c3ccccc3S2(=O)=O)n1 was read as Calb FLC inactive, VIM-2 inhibitor inactive, IMP-1 inh 6.9, PHOSPHO1 inh inactive, ARFGAP1 inh inactive and ASAP1 inh inactive.
`COC1=CC(=O)OC(c2cccc(C(F)(F)F)c2)C1` (configuration not stated) gave ARFGAP1 inh inactive and ASAP1 inh inactive.
Cn1cccc1C(=O)OCc1csc(-c2ccccc2)n1 was read as Calb FLC inactive, VIM-2 inhibitor inactive, IMP-1 inh inactive, PHOSPHO1 inh 100.2, ARFGAP1 inh inactive and ASAP1 inh inactive.
For O=[N+]([O-])c1ccc(Sc2ccccc2)nc1 the results were Calb FLC inactive, VIM-2 inhibitor inactive, IMP-1 inh inactive, PHOSPHO1 inh inactive, ARFGAP1 inh inactive and ASAP1 inh inactive.
CCCCc1nnn2c1C1c3cc(-c4cccnc4)ccc3CCN1C(=O)C2 (configuration not stated) was read as ARFGAP1 inh inactive and ASAP1 inh inactive.
For CCNC(=O)N1CCN(c2ccc(N3CCN(Cc4ccccc4)[C@@H](C)C3)c(C)c2)[C@@H](C)C1 the results were ARFGAP1 inh inactive and ASAP1 inh inactive.
COc1cccc(CNS(=O)(=O)c2ccccc2Br)c1 was read as ARFGAP1 inh inactive and ASAP1 inh inactive.
For Cc1cc([N+](=O)[O-])nn1CC(=O)NNC(=S)Nc1ccc(Cl)cc1 the results were Calb FLC inactive, VIM-2 inhibitor inactive, IMP-1 inh inactive, PHOSPHO1 inh 93, ARFGAP1 inh inactive and ASAP1 inh inactive.
Screening Cc1ccc(C(=O)n2cnnc2N)cc1C returned Calb FLC inactive, VIM-2 inhibitor inactive, IMP-1 inh inactive, PHOSPHO1 inh 61, ARFGAP1 inh inactive and ASAP1 inh inactive.
`CC(=O)Nc1sc2c(c1C#N)CCCC2` gave Calb FLC inactive, VIM-2 inhibitor inactive, IMP-1 inh inactive, PHOSPHO1 inh inactive, ARFGAP1 inh inactive and ASAP1 inh inactive.
O=S(=O)(Nc1nc2ccccc2s1)c1ccc(Br)s1 was read as Calb FLC 89, VIM-2 inhibitor inactive, IMP-1 inh inactive, PHOSPHO1 inh inactive, ARFGAP1 inh inactive and ASAP1 inh inactive.
Cc1cnc(NC(=O)c2ccc(-c3ccc([N+](=O)[O-])cc3)o2)s1 was read as ARFGAP1 inh inactive and ASAP1 inh inactive.
COc1cccc(C(NC(C)=O)c2nc(-c3ccc4c(c3)OCO4)cs2)c1 (configuration not stated) was read as ARFGAP1 inh inactive and ASAP1 inh inactive.
`Cc1cccc(NC(=O)CSc2ncnc3nc[nH]c23)c1C` gave Calb FLC inactive, VIM-2 inhibitor inactive, IMP-1 inh inactive, PHOSPHO1 inh 99, ARFGAP1 inh inactive and ASAP1 inh inactive.
For CCN1CCN(c2ccc(NC(=O)c3ccc4c(c3)[nH]c(=O)n4Cc3ccc(F)cc3)cc2)CC1 the results were Calb FLC inactive, VIM-2 inhibitor 9.2, IMP-1 inh inactive, PHOSPHO1 inh inactive, ARFGAP1 inh inactive and ASAP1 inh inactive.
For Fc1ccc(-c2csc3[n+]2CCS3)cc1 the results were Calb FLC inactive, VIM-2 inhibitor inactive, IMP-1 inh inactive, PHOSPHO1 inh inactive, ARFGAP1 inh inactive and ASAP1 inh inactive.
For Oc1c(Cl)cc(Cl)cc1CNc1ccc(Br)cn1 the results were Calb FLC inactive, VIM-2 inhibitor inactive, IMP-1 inh 6.1, PHOSPHO1 inh inactive, ARFGAP1 inh inactive and ASAP1 inh inactive.
COc1ccc(Br)cc1C1CC(=O)N2CN(Cc3ccccc3)CSC2=C1C#N (configuration not stated) was read as Calb FLC inactive, VIM-2 inhibitor inactive, IMP-1 inh inactive, PHOSPHO1 inh inactive, ARFGAP1 inh inactive and ASAP1 inh inactive.
`Cc1cccc(N2C(=O)C(O)=C(C(=O)c3cccs3)C2c2ccc(F)cc2)n1` (configuration not stated) gave Calb FLC inconclusive, VIM-2 inhibitor inactive, IMP-1 inh inactive, PHOSPHO1 inh inactive, ARFGAP1 inh inactive and ASAP1 inh inactive.
Screening CCCCn1c2ccc(F)cc2c2nnc(SCCN3CCCCC3)nc21 returned Calb FLC inactive, VIM-2 inhibitor 8.4, IMP-1 inh inactive, PHOSPHO1 inh inactive, ARFGAP1 inh inactive and ASAP1 inh inactive.
